# Measurements reported in ChEMBL document CHEMBL3259728, “Design, synthesis and biological evaluation of some novel substituted quinazolines as antitumor agents” (2014).
# Assays:
# Assay type in all cases: functional
# [1] = test system: SF-268; experiment: Growth inhibition of human SF268 cells assessed as cell growth at 10^-4 M after 48 hrs by SRB assay; details: SF-268, 48 h, read-out: Activity
# [2] = test system: IGROV-1; experiment: Growth inhibition of human IGROV1 cells assessed as cell growth at 10^-7 M after 48 hrs by SRB assay; details: IGROV-1, 48 h, read-out: Activity
# [3] = Growth inhibition of human OVCAR3 cells assessed as cell growth at 10^-4 M after 48 hrs by SRB assay; details: OVCAR-3, 48 h, read-out: Activity
# [4] = test system: MDA-MB-468; experiment: Growth inhibition of human MDA-MB-468 cells assessed as cell growth at 10^-5 M after 48 hrs by SRB assay; details: MDA-MB-468, 48 h, read-out: Activity
# [5] = test system: SW-620; experiment: Cytotoxicity against human SW620 cells after 48 hrs by SRB assay; details: SW-620, 48 h
# Method in brief: (§1)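 NCI 60-cell-line panel of human tumour lines from nine cancer types. Continuous 48 h exposure at five 10-fold dilutions from 10^-4 to 10^-8 M, with 5-FU as positive control. SRB protein stain read spectrophotometrically at time zero, untreated control and each concentration. GI50, TGI and LC50 were derived from the [(Ti−Tz)/(C−Tz)]×100 growth relations, and out-of-range values are given as > or < the tested limits.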
# [6] = Growth inhibition of human SF539 cells assessed as cell growth at 10^-4 M after 48 hrs by SRB assay; details: SF-539, 48 h, read-out: Activity
# [7] = Growth inhibition of human Hs578T cells assessed as cell growth at 10^-5 M after 48 hrs by SRB assay; details: Hs-578T, read-out: Activity
# [8] = Growth inhibition of human MOLT4 cells assessed as cell growth at 10^-8 M after 48 hrs by SRB assay; details: MOLT-4, 48 h, read-out: Activity
# [9] = Growth inhibition of human NCI-ADR-RES cells assessed as cell growth at 10^-6 M after 48 hrs by SRB assay; details: read-out: Activity
# [10] = Growth inhibition of human UACC257 cells assessed as cell growth at 10^-8 M after 48 hrs by SRB assay; details: UACC-257, 48 h, read-out: Activity
# [11] = test system: KM12; experiment: Growth inhibition of human KM12 cells assessed as cell growth at 10^-5 M after 48 hrs by SRB assay; details: KM12, 48 h, read-out: Activity
# [12] = test system: K562; experiment: Cytotoxicity against human K562 cells after 48 hrs by SRB assay; details: K562, 48 h; method in brief: as §1
# [13] = test system: RPMI-8226; experiment: Growth inhibition of human RPMI8226 cells assessed as cell growth at 10^-4 M after 48 hrs by SRB assay; details: RPMI-8226, 48 h, read-out: Activity
# [14] = test system: NCI-H226; experiment: Growth inhibition of human NCI-H226 cells assessed as cell growth at 10^-5 M after 48 hrs by SRB assay; details: NCI-H226, 48 h, read-out: Activity
# [15] = test system: SK-OV-3; experiment: Growth inhibition of human SKOV3 cells assessed as cell growth at 10^-6 M after 48 hrs by SRB assay; details: SK-OV-3, 48 h, read-out: Activity
# [16] = test system: K562; experiment: Growth inhibition of human K562 cells assessed as cell growth at 10^-6 M after 48 hrs by SRB assay; details: K562, 48 h, read-out: Activity
# [17] = test system: U-251; experiment: Growth inhibition of human U251 cells assessed as cell growth at 10^-8 M after 48 hrs by SRB assay; details: U-251, 48 h, read-out: Activity
# [18] = Growth inhibition of human EKVX cells assessed as cell growth at 10^-5 M after 48 hrs by SRB assay; details: read-out: Activity
# [19] = test system: HCT-116; experiment: Growth inhibition of human HCT116 cells assessed as cell growth at 10^-8 M after 48 hrs by SRB assay; details: HCT-116, 48 h, read-out: Activity
# [20] = test system: NCI-H322M; experiment: Cytotoxicity against human NCI-H322M cells after 48 hrs by SRB assay; method in brief: as §1
# [21] = test system: MCF7; experiment: Growth inhibition of human MCF7 cells assessed as cell growth at 10^-6 M after 48 hrs by SRB assay; details: MCF7, 48 h, read-out: Activity
# [22] = test system: SK-OV-3; experiment: Cytotoxicity against human SKOV3 cells after 48 hrs by SRB assay; details: SK-OV-3, 48 h; method in brief: as §1
# [23] = test system: Malme-3M; experiment: Cytotoxicity against human MALME-3M cells after 48 hrs by SRB assay; method in brief: as §1
# [24] = test system: COLO 205; experiment: Growth inhibition of human COLO205 cells assessed as cell growth at 10^-4 M after 48 hrs by SRB assay; details: COLO 205, 48 h, read-out: Activity
# Method in brief: (§2)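 Five-dose NCI panel protocol. Each dose (10^-4 to 10^-8 M, 10-fold steps) was given as 48 h continuous exposure, and protein was measured by SRB staining. Percentage growth at each level is [(Ti−Tz)/(C−Tz)]×100, where Tz is time-zero absorbance and C is untreated control.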
# [25] = test system: ACHN; experiment: Growth inhibition of human ACHN cells assessed as cell growth at 10^-5 M after 48 hrs by SRB assay; details: read-out: Activity; method in brief: as §2
# [26] = test system: IGROV-1; experiment: Growth inhibition of human IGROV1 cells assessed as cell growth at 10^-5 M after 48 hrs by SRB assay; details: IGROV-1, 48 h, read-out: Activity
# [27] = test system: U-251; experiment: Growth inhibition of human U251 cells assessed as cell growth at 10^-5 M after 48 hrs by SRB assay; details: U-251, 48 h, read-out: Activity
# [28] = Growth inhibition of human UACC257 cells assessed as cell growth at 10^-5 M after 48 hrs by SRB assay; details: UACC-257, 48 h, read-out: Activity
# [29] = test system: NCI-H460; experiment: Growth inhibition of human NCI-H460 cells assessed as cell growth at 10^-8 M after 48 hrs by SRB assay; details: NCI-H460, 48 h, read-out: Activity
# [30] = read-out: LC50 (the source's name)
# [31] = read-out: pLC50 (the source's name) (converted)
smiles,measurement,setting,value
Cc1ccc(-c2nc3ccc(Cl)cc3c(=O)n2/N=C/c2ccccc2)cc1,growth at 100 µM,[1],36%
same,growth at 0.1 µM,[2],78%
same,growth at 100 µM,[3],15%
same,growth at 10 µM,[4],65%
same,GI50,[5]; read-out: GI50,> 100 µM
same,CC50,[5]; [30],> 100 µM
same,TGI,[5]; read-out: TGI,> 100 µM
same,GI50,[5]; read-out: pGI50 (converted),> 100 µM
same,CC50,[5]; [31],> 100 µM
same,TGI,[5]; read-out: pTGI,> 100 µM
same,growth at 100 µM,[6],75%
same,growth at 10 µM,[7],3%
same,growth at 0.01 µM,[8],103%
same,growth at 1 µM,[9],89%
same,growth at 0.01 µM,[10],100%
same,growth at 10 µM,[11],74%
same,GI50,[12]; read-out: GI50,> 100 µM
same,LC50,[12]; read-out: LC50,> 100 µM
same,TGI,[12]; read-out: TGI,> 100 µM
same,GI50,[12]; read-out: pGI50 (converted),> 100 µM
same,LC50,[12]; read-out: pLC50 (converted),> 100 µM
same,TGI,[12]; read-out: pTGI,> 100 µM
same,growth at 100 µM,[13],60%
same,growth at 10 µM,[14],38%
same,growth at 1 µM,[15],93%
same,growth at 1 µM,[16],92%
same,growth at 0.01 µM,[17],99%
same,growth at 10 µM,[18],34%
same,growth at 0.01 µM,[19],100%
same,GI50,[20]; read-out: GI50,17.4 µM
same,LC50,[20]; read-out: LC50,> 100 µM
same,TGI,[20]; read-out: TGI,> 100 µM
same,GI50,[20]; read-out: pGI50 (converted),17.4 µM
same,LC50,[20]; read-out: pLC50 (converted),> 100 µM
same,TGI,[20]; read-out: pTGI,> 100 µM
same,growth at 1 µM,[21],86%
same,GI50,[22]; read-out: GI50,2.89 µM
same,CC50,[22]; [30],> 100 µM
same,TGI,[22]; read-out: TGI,9.9 µM
same,GI50,[22]; read-out: pGI50 (converted),2.88 µM
same,CC50,[22]; [31],> 100 µM
same,TGI,[22]; read-out: pTGI (converted),10 µM
same,GI50,[23]; read-out: GI50,5.97 µM
same,CC50,[23]; [30],> 100 µM
same,TGI,[23]; read-out: TGI,> 100 µM
same,GI50,[23]; read-out: pGI50 (converted),6.03 µM
same,CC50,[23]; [31],> 100 µM
same,TGI,[23]; read-out: pTGI,> 100 µM
same,growth at 100 µM,[24],38%
same,growth at 10 µM,[25],10%
same,growth at 10 µM,[26],34%
same,growth at 10 µM,[27],32%
same,growth at 10 µM,[28],73%
same,growth at 0.01 µM,[29],100%
